In article PMC4047138 (Pharmacological research : the official journal of the …, 2013):
Entries after “also recorded” stand apart in the source; their conditions may differ.

Legend:
[1] = target: T1, hV2R[L^83Q] (Homo sapiens, UniProt P30518, L83Q); assay: hV2R[L^83Q] pharmacoperone assay; format: cell-based; settings: for LOPAC Screen Average % Response +/- Std Dev: single concentration of 6 μM (0.4% DMSO), SR121463 as positive control, -Dox
[2] = test system: hV2R[L^83Q] cells in the presence of doxycycline; assay: counter screen: same hV2R[L^83Q] HeLa cells incubated with doxycycline 36 hours; format: cell-based; settings: Homo sapiens, read-out: EC50 (μM) +Dox
In short: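 HeLa line expressing hV2R[L83Q] under a tetracycline-regulated (TET-off) transactivator. Cells are pretreated with compound, challenged with an EC100 dose of vasopressin, lysed, and cAMP is read by cAMP-Glo luminescence. […] The −Dox run expresses the mutant. The +Dox counter screen adds doxycycline 36 hours before assay, shutting off mutant expression.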

[3] = test system: GnRHR[E^90K]; settings: mouse, in vivo; cited from earlier work
[4] = target: T1, hV2R[L^83Q]; settings: pre-treatment with 100 nM, absence of Dox, 384-well; cited from earlier work

SMILES: C=C[C@@]1(C)CC(=O)[C@]2(O)[C@@]3(C)[C@@H](O)CCC(C)(C)[C@@H]3[C@H](O)[C@H](OC(C)=O)[C@@]2(C)O1 [Forskolin]
- LOPAC Screen Average % Response +/- Std Dev [1]: 104+/−0%
- EC50 [2]: 0.59 µM

SMILES: Cc1cc(C)cc(-c2[nH]c3ccc(C(C)(C)C(=O)N4CC5CCC4CC5)cc3c2[C@H](C)CNCCc2ccncc2)c1 [IN3, (2S)-2-[5-[2-(2-azabicyclo[2.2.2]oct-2-yl)-1,1-dimethyl-2-oxoethyl]-2-(3,5-dimethylphenyl)-1H-indol-3-yl]-N-(2-pyridin-4-ylethyl)propan-1-amine]
- testis weight / size [3]: increased testis size; also recorded: markedly increased

SMILES: Cc1ccccc1N1CCN(S(=O)(=O)C[C@]23CC[C@H](C[C@@H]2NC(=O)[C@@H](N)CCS(C)(=O)=O)C3(C)C)CC1 [L-368,899]
- LOPAC Screen Average % Response +/- Std Dev [1]: 74+/−2%

SMILES: O=C1c2c(O)ccc(O)c2C(=O)c2c(NCCNCCO)ccc(NCCNCCO)c21 [Mitoxantrone]
- EC50 [2]: > 25 µM

SMILES: CCOc1ccc2c(c1)C1(CCC(OCCN3CCOCC3)CC1)C(=O)N2S(=O)(=O)c1ccc(C(=O)NC(C)(C)C)cc1OC (stereo not shown) [SR121463]
- cAMP response to vasopressin challenge after pharmacoperone pre-treatment [4]: robust cAMP response
- signal-to-background ratio (S/B) ([1]; -Dox assay, n=4): ~7
